Assay results from ChEMBL document CHEMBL3612008, “Synthesis and anticancer effects evaluation of 1-alkyl-3-(6-(2-methoxy-3-sulfonylaminopyridin-5-yl)benzo[d]thiazol-2-yl)urea as anticancer agents with low toxicity” (Bioorg Med Chem, 2015).

What was measured:
HCT-116 = experiment: Antiproliferative activity against human HCT116 cells incubated for 72 hrs by MTT assay; type: functional, cell-based; conditions: HCT-116, 72 h
In short: (§1)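 HCT-116, MCF-7 and U-87 MG grown in DMEM with 10% FBS, 37 °C, 5% CO2; 3000-5000 cells/well preincubated 24 h, then compounds at final 100, 10, 1, 0.1, 0.01 µM for 72 h.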

U-87 MG = experiment: Antiproliferative activity against human U87MG cells incubated for 72 hrs by MTT assay; type: functional, cell-based, U-87MG ATCC; in short: as §1
A549 = experiment: Antiproliferative activity against human A549 cells incubated for 72 hrs by MTT assay; type: functional, cell-based; conditions: A549, 72 h
In short: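 A549 in RPMI-1640 with 10% calf serum, 37 °C, 5% CO2; seeded 3000-5000 cells/well, 24 h before exposure to final 100, 10, 1, 0.1, 0.01 µM for 72 h. MTT (5 mg/ml in PBS) added, 4 h at 37 °C; formazan dissolved in DMSO, OD 570 nm. Three experiments in triplicate; IC50 from inhibition ratios.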

MCF7 = experiment: Antiproliferative activity against human MCF7 cells incubated for 72 hrs by MTT assay; type: functional, cell-based; conditions: MCF7, 72 h; in short: as §1
[1] = Acute toxicity in mouse dosed orally once daily and observed for 7 days by up and down procedure; type: organism-based; conditions: in vivo, po
In short: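 Male mice, 20.1 ± 1.9 g. Compound dissolved in NMP, then diluted with PEG400 and water (NMP/PEG400/H2O 1:6:3 by volume), given by gavage at 20 ml/kg. Starting dose 10 mg/kg, single mouse per step; dose raised 1.5-fold when the animal behaved normally, continuing until a death occurred.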

CCRF S-180 [2] = experiment: Anticancer activity against mouse S180 cells transplanted in mouse assessed as reduction in tumor weight at 3 mg/kg, po dosed once daily for 8 days; type: functional; conditions: CCRF S-180, po, 192 h
PI3K p110 beta/p85 alpha = PI3K p110 beta/p85 alpha (Homo sapiens, UniProt P42338); experiment: Inhibition of p110beta/p85alpha (unknown origin) incubated for 40 mins by luciferase based ATP depletion assay; type: protein-complex assay
[3] = molecular target: PI3-kinase p110-delta/p85-alpha (Homo sapiens, UniProt O00329); experiment: Inhibition of p110delta/p85alpha (unknown origin) incubated for 40 mins by luciferase based ATP depletion assay; type: protein-complex assay
CCRF S-180 [4] = experiment: Anticancer activity against mouse S180 cells transplanted in mouse assessed as reduction in tumor weight at 10 mg/kg, po dosed once daily for 8 days; type: functional; conditions: CCRF S-180, po, 192 h
CCRF S-180 [5] = experiment: Anticancer activity against mouse S180 cells transplanted in mouse assessed as reduction in tumor weight at 1 mg/kg, po dosed once daily for 8 days; type: functional; conditions: CCRF S-180, po, 192 h
Mus musculus = experiment: Toxicity in mouse S180 cells transplanted mouse assessed as increase in body weight at 1 to 10 mg/kg, po dosed once daily for 8 days; type: organism-based, CCRF S-180; conditions: in vivo, 192 h
In short: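 S180 flank homograft mice (3×10^6 cells s.c., 8 per group) dosed orally once daily for 8 days at 1.0, 3.0 or 10.0 mg/kg in NMP/PEG400/H2O (1:6:3), solvent-only controls; body weights recorded daily and again at sacrifice on Day 9.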

[6] = molecular target: PI3-kinase subunit gamma/Phosphoinositide 3-kinase regulatory subunit 5 (Homo sapiens, UniProt P48736); experiment: Inhibition of p110gamma/PIK3R5 (unknown origin) incubated for 40 mins by luciferase based ATP depletion assay; type: protein-complex assay
[7] = molecular target: PI3-kinase p110-alpha/p85-alpha (Homo sapiens, UniProt P42336); experiment: Inhibition of p110alpha/p85alpha (unknown origin) incubated for 40 mins by luciferase based ATP depletion assay; type: protein-complex assay
mTORC1 = mTORC1 (Homo sapiens, UniProt P42345); experiment: Inhibition of mTORC1 (unknown origin) incubated for 40 mins by luciferase based ATP depletion assay; type: protein-complex assay

Chain of PI3-kinase p110-alpha/p85-alpha (P27986 whole entry): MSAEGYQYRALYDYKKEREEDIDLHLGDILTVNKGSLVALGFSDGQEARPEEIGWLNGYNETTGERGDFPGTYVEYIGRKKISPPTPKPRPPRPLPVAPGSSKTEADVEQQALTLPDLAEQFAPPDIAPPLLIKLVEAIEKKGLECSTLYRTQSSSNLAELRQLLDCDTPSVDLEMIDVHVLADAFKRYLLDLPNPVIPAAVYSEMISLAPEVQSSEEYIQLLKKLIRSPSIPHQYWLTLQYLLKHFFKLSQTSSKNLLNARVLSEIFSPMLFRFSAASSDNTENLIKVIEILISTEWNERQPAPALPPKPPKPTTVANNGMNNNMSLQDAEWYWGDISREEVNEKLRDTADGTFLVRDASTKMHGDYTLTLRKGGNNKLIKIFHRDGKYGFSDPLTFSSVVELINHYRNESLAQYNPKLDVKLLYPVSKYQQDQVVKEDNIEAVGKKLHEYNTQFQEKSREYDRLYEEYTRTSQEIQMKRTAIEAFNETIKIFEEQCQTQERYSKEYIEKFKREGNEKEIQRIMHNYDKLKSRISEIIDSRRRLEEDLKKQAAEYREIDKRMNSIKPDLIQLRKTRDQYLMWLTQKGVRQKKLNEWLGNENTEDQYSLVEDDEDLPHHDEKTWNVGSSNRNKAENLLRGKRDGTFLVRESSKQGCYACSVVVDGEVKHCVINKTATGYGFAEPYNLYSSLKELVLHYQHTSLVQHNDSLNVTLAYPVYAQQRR
Chain of PI3-kinase p110-alpha/p85-alpha (P42336 whole entry): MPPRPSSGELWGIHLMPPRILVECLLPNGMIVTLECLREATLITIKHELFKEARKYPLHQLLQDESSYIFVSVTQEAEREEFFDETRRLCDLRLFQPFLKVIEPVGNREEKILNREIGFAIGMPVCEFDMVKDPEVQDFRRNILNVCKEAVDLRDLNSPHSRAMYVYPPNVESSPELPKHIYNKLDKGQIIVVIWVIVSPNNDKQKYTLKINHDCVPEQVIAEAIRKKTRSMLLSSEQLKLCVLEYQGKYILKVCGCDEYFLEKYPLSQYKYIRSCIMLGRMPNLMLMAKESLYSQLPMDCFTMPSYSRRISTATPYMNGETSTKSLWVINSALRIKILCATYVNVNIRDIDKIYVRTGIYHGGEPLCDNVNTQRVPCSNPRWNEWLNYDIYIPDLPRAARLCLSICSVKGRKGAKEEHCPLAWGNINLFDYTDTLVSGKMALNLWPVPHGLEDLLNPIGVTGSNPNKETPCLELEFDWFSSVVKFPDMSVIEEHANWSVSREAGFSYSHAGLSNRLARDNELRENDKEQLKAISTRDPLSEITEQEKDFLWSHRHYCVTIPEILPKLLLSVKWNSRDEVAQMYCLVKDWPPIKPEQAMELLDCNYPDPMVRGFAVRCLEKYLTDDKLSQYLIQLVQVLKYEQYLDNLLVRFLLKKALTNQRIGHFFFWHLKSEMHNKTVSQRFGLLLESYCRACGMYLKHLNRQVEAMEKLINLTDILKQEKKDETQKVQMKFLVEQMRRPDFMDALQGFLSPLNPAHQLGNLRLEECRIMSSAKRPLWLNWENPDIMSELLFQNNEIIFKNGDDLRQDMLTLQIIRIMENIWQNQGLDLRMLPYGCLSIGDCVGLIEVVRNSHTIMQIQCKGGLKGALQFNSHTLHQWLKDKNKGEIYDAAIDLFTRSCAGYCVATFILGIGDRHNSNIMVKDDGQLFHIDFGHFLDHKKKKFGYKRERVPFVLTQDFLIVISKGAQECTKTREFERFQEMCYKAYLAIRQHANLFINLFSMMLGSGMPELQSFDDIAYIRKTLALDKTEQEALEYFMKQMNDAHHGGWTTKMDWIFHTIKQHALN
Chain of PI3K p110 beta/p85 alpha (P27986 whole entry): as the sequence (P27986 whole entry) above
Chain of PI3K p110 beta/p85 alpha (P42338 whole entry): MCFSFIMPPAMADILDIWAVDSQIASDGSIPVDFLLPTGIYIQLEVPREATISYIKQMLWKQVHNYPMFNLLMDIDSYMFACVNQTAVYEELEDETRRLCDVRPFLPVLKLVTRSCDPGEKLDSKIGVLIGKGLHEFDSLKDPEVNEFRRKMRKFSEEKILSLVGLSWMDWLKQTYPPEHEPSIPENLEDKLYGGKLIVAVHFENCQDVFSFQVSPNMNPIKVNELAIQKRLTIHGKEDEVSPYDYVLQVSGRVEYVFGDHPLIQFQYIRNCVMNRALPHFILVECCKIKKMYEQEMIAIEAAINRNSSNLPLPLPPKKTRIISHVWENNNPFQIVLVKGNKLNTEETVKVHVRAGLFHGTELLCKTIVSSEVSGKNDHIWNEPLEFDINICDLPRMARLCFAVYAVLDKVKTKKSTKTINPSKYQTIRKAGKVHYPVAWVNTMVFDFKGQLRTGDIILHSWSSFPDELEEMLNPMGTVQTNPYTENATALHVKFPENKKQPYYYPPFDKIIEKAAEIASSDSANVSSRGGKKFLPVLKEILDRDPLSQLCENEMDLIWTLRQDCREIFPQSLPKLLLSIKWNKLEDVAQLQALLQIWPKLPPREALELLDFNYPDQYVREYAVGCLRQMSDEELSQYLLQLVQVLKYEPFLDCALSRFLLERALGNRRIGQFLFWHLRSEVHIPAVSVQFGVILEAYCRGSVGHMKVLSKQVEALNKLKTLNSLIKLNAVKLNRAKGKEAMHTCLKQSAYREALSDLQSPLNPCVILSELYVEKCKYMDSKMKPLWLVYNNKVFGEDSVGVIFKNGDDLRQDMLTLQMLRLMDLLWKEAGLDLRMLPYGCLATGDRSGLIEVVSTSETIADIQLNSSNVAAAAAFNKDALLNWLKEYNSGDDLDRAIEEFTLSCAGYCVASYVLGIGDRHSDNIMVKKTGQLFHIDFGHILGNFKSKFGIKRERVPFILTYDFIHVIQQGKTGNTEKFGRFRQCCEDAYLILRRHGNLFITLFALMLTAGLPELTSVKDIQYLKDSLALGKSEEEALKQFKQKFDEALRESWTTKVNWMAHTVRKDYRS
Chain of PI3-kinase p110-delta/p85-alpha (P27986 whole entry): as the sequence (P27986 whole entry) above
Chain of PI3-kinase p110-delta/p85-alpha (O00329 whole entry): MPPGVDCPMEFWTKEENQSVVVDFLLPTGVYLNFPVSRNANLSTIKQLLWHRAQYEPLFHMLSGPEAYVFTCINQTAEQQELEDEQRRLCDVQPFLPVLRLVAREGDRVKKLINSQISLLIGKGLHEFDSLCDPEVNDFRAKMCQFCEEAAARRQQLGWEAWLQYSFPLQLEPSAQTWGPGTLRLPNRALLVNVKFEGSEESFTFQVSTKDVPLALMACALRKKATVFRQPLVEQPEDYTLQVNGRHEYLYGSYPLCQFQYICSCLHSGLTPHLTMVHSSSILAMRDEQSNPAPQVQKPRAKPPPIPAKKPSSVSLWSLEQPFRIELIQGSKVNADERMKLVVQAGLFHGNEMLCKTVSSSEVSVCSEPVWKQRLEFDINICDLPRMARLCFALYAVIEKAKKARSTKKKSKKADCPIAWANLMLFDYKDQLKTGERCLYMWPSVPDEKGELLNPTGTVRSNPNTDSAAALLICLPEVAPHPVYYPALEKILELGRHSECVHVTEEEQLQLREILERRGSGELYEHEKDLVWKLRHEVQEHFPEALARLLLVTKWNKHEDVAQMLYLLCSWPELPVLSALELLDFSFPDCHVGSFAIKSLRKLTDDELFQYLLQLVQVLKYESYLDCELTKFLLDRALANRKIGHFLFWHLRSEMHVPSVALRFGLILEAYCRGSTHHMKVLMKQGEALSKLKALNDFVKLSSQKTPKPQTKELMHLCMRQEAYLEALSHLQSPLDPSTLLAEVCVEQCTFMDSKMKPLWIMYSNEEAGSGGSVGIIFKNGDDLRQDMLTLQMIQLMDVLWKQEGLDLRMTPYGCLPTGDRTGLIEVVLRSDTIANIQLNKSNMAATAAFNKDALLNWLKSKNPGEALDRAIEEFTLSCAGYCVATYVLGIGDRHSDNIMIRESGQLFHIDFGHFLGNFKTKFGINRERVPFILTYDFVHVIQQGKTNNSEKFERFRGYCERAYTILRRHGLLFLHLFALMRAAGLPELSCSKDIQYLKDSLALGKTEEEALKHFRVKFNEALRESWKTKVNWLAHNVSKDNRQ

## O=S(=O)(Nc1cc(-c2ccc3nc(NC4CC4)sc3c2)cnc1Cl)c1ccc(F)cc1
HCT-116
  IC50: 5750 nM

## COc1ncc(-c2ccc3nc(NC(=O)NCCN4CCOCC4)sc3c2)cc1NS(=O)(=O)c1ccc(C)cc1
U-87 MG
  IC50: 520 nM
HCT-116
  IC50: 570 nM
A549
  IC50: 380 nM
MCF7
  IC50: 210 nM

## COc1ncc(-c2ccc3nc(NC(=O)NCCN4CCOCC4)sc3n2)cc1NS(=O)(=O)c1ccc(F)cc1
U-87 MG
  IC50: 480 nM
HCT-116
  IC50: 250 nM
A549
  IC50: 490 nM
MCF7
  IC50: 260 nM

## O=C(Nc1nc2ccc(-c3cnc(Cl)c(NS(=O)(=O)c4ccc(F)cc4)c3)cc2s1)NC1CC1
U-87 MG
  IC50: 1720 nM
HCT-116
  IC50: 1750 nM
A549
  IC50: 1030 nM
MCF7
  IC50: 1090 nM

## COc1ccc(-c2ccc3nc(NC(=O)NCCN4CCOCC4)sc3c2)cn1
U-87 MG
  IC50: 7230 nM
HCT-116
  IC50: > 20000 nM
A549
  IC50: 5160 nM
MCF7
  IC50: > 20000 nM

## Cn1c(=O)n(-c2ccc(C(C)(C)C#N)cc2)c2c3cc(-c4cnc5ccccc5c4)ccc3ncc21 [DACTOLISIB]
U-87 MG
  IC50: 1410 nM
A549
  IC50: 760 nM
MCF7
  IC50: 480 nM

## CCN(CC)CCNC(=O)Nc1nc2ccc(-c3cnc(OC)c(NS(=O)(=O)c4ccc(C)cc4)c3)cc2s1
U-87 MG
  IC50: 360 nM
HCT-116
  IC50: 180 nM
A549
  IC50: 310 nM
MCF7
  IC50: 170 nM

## CCN(CC)CCNC(=O)Nc1nc2ccc(-c3cnc(OC)c(NS(=O)(=O)c4ccc(F)cc4)c3)cc2s1
[1]
  LD50 at 168 h: 320 mg/kg
CCRF S-180 [2]
  inhibition in vivo at 3 mg/kg: 44.3%
U-87 MG
  IC50: 390 nM
PI3K p110 beta/p85 alpha
  IC50: 90 nM
HCT-116
  IC50: 300 nM
[3]
  IC50: 148 nM
A549
  IC50: 450 nM
CCRF S-180 [4]
  inhibition in vivo at 10 mg/kg: 56.2%
CCRF S-180 [5]
  inhibition in vivo at 1 mg/kg: 27.2%
Mus musculus
  Activity: Non-toxic
[6]
  IC50: 11 nM
MCF7
  IC50: 320 nM
[7]
  IC50: 13 nM
mTORC1
  IC50: 78 nM

## COc1ncc(-c2ccc3nc(NC(=O)NCCN4CCOCC4)sc3c2)cc1NS(=O)(=O)c1ccc(Cl)cc1
U-87 MG
  IC50: 1050 nM
HCT-116
  IC50: 540 nM
A549
  IC50: 530 nM
MCF7
  IC50: 650 nM

## CNC(=O)Nc1nc2ccc(-c3cnc(OC)c(NS(=O)(=O)c4ccc(F)cc4)c3)cc2s1
[1]
  LD50 at 168 h: 40 mg/kg
U-87 MG
  IC50: 1230 nM
HCT-116
  IC50: 870 nM
A549
  IC50: 1560 nM
MCF7
  IC50: 1190 nM

## COc1ncc(-c2ccc3nc(NC(=O)NC4CC4)sc3c2)cc1NS(=O)(=O)c1ccc(F)cc1
U-87 MG
  IC50: 520 nM
HCT-116
  IC50: 470 nM
A549
  IC50: 900 nM
MCF7
  IC50: 1190 nM

## COc1ncc(-c2ccc3nc(NC(=O)NCCN4CCOCC4)sc3c2)cc1NS(=O)(=O)C1CC1
U-87 MG
  IC50: 1670 nM
HCT-116
  IC50: 640 nM
A549
  IC50: 1920 nM
MCF7
  IC50: 1800 nM

## CCCNc1nc2ccc(-c3cnc(Cl)c(NS(=O)(=O)c4ccc(F)cc4)c3)cc2s1
HCT-116
  IC50: > 20000 nM

## COc1ncc(-c2ccc3nc(NC4CC4)sc3c2)cc1NS(=O)(=O)c1ccc(F)cc1
U-87 MG
  IC50: 1500 nM
HCT-116
  IC50: 1560 nM
A549
  IC50: 1330 nM
MCF7
  IC50: 450 nM

## COc1ncc(-c2ccc3nc(NC(=O)NCCN(C)C)sc3c2)cc1NS(=O)(=O)c1ccc(F)cc1
U-87 MG
  IC50: 1020 nM
HCT-116
  IC50: 240 nM
A549
  IC50: 470 nM
MCF7
  IC50: 500 nM

## COc1ncc(-c2ccc3nc(NC(=O)NCCN4CCCC4)sc3c2)cc1NS(=O)(=O)c1ccc(F)cc1
[1]
  LD50 at 168 h: 300 mg/kg
U-87 MG
  IC50: 360 nM
HCT-116
  IC50: 310 nM
A549
  IC50: 300 nM
MCF7
  IC50: 410 nM

## CC(=O)Nc1nc2ccc(-c3cnc(Cl)c(NS(=O)(=O)c4ccc(F)cc4)c3)cc2s1
[1]
  LD50 at 168 h: 20 mg/kg
U-87 MG
  IC50: 440 nM
HCT-116
  IC50: 440 nM
A549
  IC50: 410 nM
MCF7
  IC50: 430 nM

## CCN(CC)CCNC(=O)Nc1nc2ccc(-c3cnc(Cl)c(NS(=O)(=O)c4ccc(F)cc4)c3)cc2s1
U-87 MG
  IC50: 1390 nM
HCT-116
  IC50: 920 nM
A549
  IC50: 5260 nM
MCF7
  IC50: 710 nM

## COc1ncc(-c2ccc3nc(NC(=O)NCCN4CCOCC4)sc3c2)cc1C#N
U-87 MG
  IC50: 8380 nM
HCT-116
  IC50: 4550 nM
A549
  IC50: 4710 nM
MCF7
  IC50: 2300 nM

## COc1ncc(-c2ccc3nc(NC(=O)NCCN4CCOCC4)sc3c2)cc1NS(=O)(=O)c1ccc(F)cc1
U-87 MG
  IC50: 490 nM
HCT-116
  IC50: 520 nM
A549
  IC50: 430 nM
MCF7
  IC50: 750 nM

## COc1ncc(-c2ccc3nc(NC(=O)NCCN4CCCCC4)sc3c2)cc1NS(=O)(=O)c1ccc(F)cc1
U-87 MG
  IC50: 750 nM
HCT-116
  IC50: 610 nM
A549
  IC50: 330 nM
MCF7
  IC50: 450 nM

## O=C(NCCN1CCOCC1)Nc1nc2ccc(-c3cnc(Cl)c(NS(=O)(=O)c4ccc(F)cc4)c3)cc2s1
U-87 MG
  IC50: 2390 nM
HCT-116
  IC50: 2960 nM
A549
  IC50: 6690 nM
MCF7
  IC50: 950 nM

## CCOC(=O)CNc1nc2ccc(-c3cnc(OC)c(NS(=O)(=O)c4ccc(F)cc4)c3)cc2s1
HCT-116
  IC50: > 20000 nM

## COc1ncc(-c2ccc3nc(NC(=O)NCCN4CCN(C)CC4)sc3c2)cc1NS(=O)(=O)c1ccc(F)cc1
[1]
  LD50 at 168 h: 300 mg/kg
U-87 MG
  IC50: 440 nM
HCT-116
  IC50: 540 nM
A549
  IC50: 550 nM
MCF7
  IC50: 470 nM
